From PubChem BioAssay
Calls of active or inactive are those of the source.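 How the source made its calls, unless noted: active means fluorescence slope after compound addition differing from the mean of all tested samples at 99.7% confidence, mostly higher but some lower; inactive means the rest.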 Where a SMILES comes first, the peptide text is derived from it. The star is where a group is joined. Boc = CC(C)(C)OC(=O)*

What follows are compounds tested against Voltage-gated potassium channel subunit beta-2 (Rattus norvegicus) (UniProt P62483) (assay: KvBeta positive modulators, primary screen, biochemical, NADPH fluorescence (AID 623;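 active means NADPH fluorescence slope more negative than the mean of all samples by about 3 SD, 99.7% confidence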;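 further: fluorescence intensity change per second fitted from 20 to 320 s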)). Conditions: Recombinant KvBeta, NADPH fluorescence decrease slope, 10 min; at 10 µM; hits give low values.
Sequence of Voltage-gated potassium channel subunit beta-2 (Rattus norvegicus) (P62483 whole entry, looked up): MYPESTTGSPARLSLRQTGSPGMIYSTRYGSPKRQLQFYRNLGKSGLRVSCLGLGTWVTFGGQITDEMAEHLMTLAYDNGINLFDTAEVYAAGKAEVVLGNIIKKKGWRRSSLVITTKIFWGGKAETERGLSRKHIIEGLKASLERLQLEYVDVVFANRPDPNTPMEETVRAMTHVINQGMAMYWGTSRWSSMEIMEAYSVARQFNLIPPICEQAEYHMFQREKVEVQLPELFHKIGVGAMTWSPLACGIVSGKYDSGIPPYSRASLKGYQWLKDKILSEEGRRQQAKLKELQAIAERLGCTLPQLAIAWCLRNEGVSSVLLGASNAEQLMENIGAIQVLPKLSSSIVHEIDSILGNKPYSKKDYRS

NADPH fluorescence slope, inactive:
CCN(CC(=O)NC(=O)NCc1ccco1)Cc1nc2ccccc2c(=O)[nH]1 -5.5e-05
CC(=O)c1nnn(-c2nc(N3CCCC3)nc(N(c3ccccc3)c3ccccc3)n2)c1C -5.5e-05
CC(NC(=O)c1ccccc1NC(=O)c1ccco1)C(=O)O (stereo not given) -5.5e-05
CCN(CC)S(=O)(=O)c1ccc2oc(C(=O)O)c(C)c2c1 0.000115
CCOc1ccc(N(CC(=O)NCC2CCCO2)S(=O)(=O)c2ccc(OC)c(OC)c2)cc1 (stereo not given) -3.5e-05
O=C(CSc1nnc(-c2cccs2)o1)N1CCOCC1 -3.4e-05
CCc1c(C)nc(N2CCN(Cc3ccccc3)CC2)[nH]c1=O 2.9e-05
CCOc1ncccc1C(=O)OCC(=O)Nc1ncc(C(F)(F)F)cc1Cl 2.6e-05
O=C(NCc1n[nH]c(=S)n1-c1ccc(F)cc1)c1ccco1 -2.7e-05
CCOc1ccccc1N1CCN(c2nc(N)c(C#N)c(CC#N)c2C#N)CC1 -1e-05
CCOc1ccc2cc(C#N)c(SCC(=O)N3CCCC3)nc2c1 -5.2e-05
COC(=O)c1ccc(CSc2nc3ccccc3c(=O)n2Cc2ccco2)o1 -1.4e-05
CCn1c(C(=O)N2CCCC(C(=O)O)C2)cc2sccc21 (stereo not given) 8.2e-05
CCOC(=O)C(CC)(CCC(=O)O)c1csc(N)n1 (stereo not given) -3.9e-05
Cc1c(C(=O)O)oc2ccc(S(=O)(=O)NCc3ccccc3)cc12 4.7e-05
COc1cc(-c2noc(-c3cccc(Cl)c3)n2)cc(OC)c1OC 2.5e-05
COc1ccc2c(c1)c1c(n2C(C)=O)C(OC(C)=O)=NCC1 -2.6e-05
Nc1c(C2=NCCO2)nnn1Cc1ccccc1 -4.6e-05
COc1ccccc1-c1noc(-c2cccnc2)n1 -7.6e-05
CCn1ncc(C2=NOC(C(=O)NCc3ccc(Cl)cc3)C2)c1C (stereo not given) 2.6e-05
COC(=O)c1cc(Br)c(=O)n(CCN2CCOCC2)c1 -6.4e-05
COc1ccc(OC)c(S(=O)(=O)Nc2ccc(C(N)=O)cc2)c1 -0.000185
O=C(Cn1nc(-c2ccc(Cl)cc2)ccc1=O)NCCCN1CCN(Cc2ccccc2)CC1 3e-05
CCC1Oc2ccccc2N(CC(=O)Nc2ccc(OC)cc2OC)C1=O (stereo not given) -0.000132
COCCCNC(=O)CCc1nc(-c2ccccc2Cl)no1 -9.5e-06
CC(C)(C)OC(=O)N1CCCC1C(=O)N1CCCC1C(=O)N1CCCC1C(=O)O (stereo not drawn) (Boc-Pro-Pro-Pro-OH; configuration not given here) -4.7e-05
CCOC(=O)N1CCN(S(=O)(=O)c2cc(Cl)c(OC)cc2Cl)CC1 4.3e-05
c1ccc(Cn2nnnc2C(c2ccccn2)N2CCOCC2)cc1 (stereo not given) -4.9e-05
Cc1nn(-c2ccc(F)cc2)c2nc(N)c(C#N)c(-c3cccs3)c12 -1.4e-05
O=C(c1ccc(NS(=O)(=O)c2cccs2)cc1)N1CCCCC1 -3.6e-05
O=c1c2nnn(Cc3ccccc3)c2ncn1-c1ccccc1 -8.2e-05
COc1cccc(CNC(=O)CCn2c(=O)oc3ccccc32)c1 5e-05
COc1ccc(-c2nn(-c3ccccc3)cc2/C=N/n2cnnc2)cc1OC -6.1e-05
CN(CCC#N)C(=O)COC(=O)c1ccc(Cl)c(S(N)(=O)=O)c1 -5.1e-05
CC(C)C(=O)Nc1nnc(CCc2nnc(NC(=O)C(C)C)s2)s1 1.7e-05
CCN(CCCNC(=O)c1cn(CC)c2ccc(S(=O)(=O)N(C)C)cc2c1=O)c1cccc(C)c1 8.6e-05
Cc1ccc(S(=O)(=O)n2nc(OC(=O)c3ccco3)cc2N)cc1 -9.4e-05
COc1ccc2c(C(=O)CN(C)C3CCCCC3)c[nH]c2c1 -2.1e-05
CCOC(=O)CN(C)Cc1c[nH]c2ccccc12 -4.3e-05
CCOC(=O)N1CCN(C(=O)CN(C)S(=O)(=O)c2ccc(OC)c(OC)c2)CC1 -3.8e-05

These compounds were tested against Muscarinic acetylcholine receptor M4 (Homo sapiens) (UniProt P08173) (assay: compounds altering M4/GIRK thallium flux, either direction, primary screen, M4 allosteric agonist project, cell-based, HEK293 M4/GIRK, BTC-AM (AID 625;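 further: thallium influx through GIRK channels coupled to M4 in HEK293 cells with BTC-AM dye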)). Conditions: at 10 µM, actives lie on both sides.
Outline: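 Assay system: HEK293 cells with M4 receptor and GIRK channels / Controls: carbachol and DMSO controls / Schedule: 1 h dye loading, 2 min kinetic read / Technique: kinetic fluorescence with BTC-AM dye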

Sequence of Muscarinic acetylcholine receptor M4 (Homo sapiens) (P08173 whole entry, looked up): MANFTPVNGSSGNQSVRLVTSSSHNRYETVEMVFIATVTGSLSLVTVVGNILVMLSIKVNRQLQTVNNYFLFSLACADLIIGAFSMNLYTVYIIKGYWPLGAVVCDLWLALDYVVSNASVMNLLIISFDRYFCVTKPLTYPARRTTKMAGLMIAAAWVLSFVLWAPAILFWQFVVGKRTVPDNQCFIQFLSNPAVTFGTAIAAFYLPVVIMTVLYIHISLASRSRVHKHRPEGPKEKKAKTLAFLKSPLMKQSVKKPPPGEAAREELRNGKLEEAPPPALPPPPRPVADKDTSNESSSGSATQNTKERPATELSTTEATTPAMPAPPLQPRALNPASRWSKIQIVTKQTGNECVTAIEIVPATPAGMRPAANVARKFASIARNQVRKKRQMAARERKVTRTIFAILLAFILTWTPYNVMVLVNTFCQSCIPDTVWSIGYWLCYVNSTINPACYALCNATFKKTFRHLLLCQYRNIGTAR

Fluorescence slope, inactive:
CCN(CC(=O)NC(=O)NCc1ccco1)Cc1nc2ccccc2c(=O)[nH]1 0.0066
CC(=O)c1nnn(-c2nc(N3CCCC3)nc(N(c3ccccc3)c3ccccc3)n2)c1C 0.00803
CC(NC(=O)c1ccccc1NC(=O)c1ccco1)C(=O)O (stereo not given) 0.006
CCN(CC)S(=O)(=O)c1ccc2oc(C(=O)O)c(C)c2c1 0.00522
CCOc1ccc(N(CC(=O)NCC2CCCO2)S(=O)(=O)c2ccc(OC)c(OC)c2)cc1 (stereo not given) 0.00351
O=C(CSc1nnc(-c2cccs2)o1)N1CCOCC1 0.0054
CCc1c(C)nc(N2CCN(Cc3ccccc3)CC2)[nH]c1=O 0.00476
CCOc1ncccc1C(=O)OCC(=O)Nc1ncc(C(F)(F)F)cc1Cl 0.00542
O=C(NCc1n[nH]c(=S)n1-c1ccc(F)cc1)c1ccco1 0.00529
CCOc1ccccc1N1CCN(c2nc(N)c(C#N)c(CC#N)c2C#N)CC1 0.00416
CCOc1ccc2cc(C#N)c(SCC(=O)N3CCCC3)nc2c1 0.00682
COC(=O)c1ccc(CSc2nc3ccccc3c(=O)n2Cc2ccco2)o1 0.00748
CCn1c(C(=O)N2CCCC(C(=O)O)C2)cc2sccc21 (stereo not given) 0.00595
CCOC(=O)C(CC)(CCC(=O)O)c1csc(N)n1 (stereo not given) 0.00527
Cc1c(C(=O)O)oc2ccc(S(=O)(=O)NCc3ccccc3)cc12 0.00586
COc1cc(-c2noc(-c3cccc(Cl)c3)n2)cc(OC)c1OC 0.00623
COc1ccc2c(c1)c1c(n2C(C)=O)C(OC(C)=O)=NCC1 0.00438
Nc1c(C2=NCCO2)nnn1Cc1ccccc1 0.00414
COc1ccccc1-c1noc(-c2cccnc2)n1 0.00345
CCn1ncc(C2=NOC(C(=O)NCc3ccc(Cl)cc3)C2)c1C (stereo not given) 0.0055
COC(=O)c1cc(Br)c(=O)n(CCN2CCOCC2)c1 0.00578
COc1ccc(OC)c(S(=O)(=O)Nc2ccc(C(N)=O)cc2)c1 0.00432
O=C(Cn1nc(-c2ccc(Cl)cc2)ccc1=O)NCCCN1CCN(Cc2ccccc2)CC1 0.00673
CCC1Oc2ccccc2N(CC(=O)Nc2ccc(OC)cc2OC)C1=O (stereo not given) 0.00464
COCCCNC(=O)CCc1nc(-c2ccccc2Cl)no1 0.00327
CC(C)(C)OC(=O)N1CCCC1C(=O)N1CCCC1C(=O)N1CCCC1C(=O)O (stereo not drawn) (Boc-Pro-Pro-Pro-OH; configuration not given here) 0.00689
CCOC(=O)N1CCN(S(=O)(=O)c2cc(Cl)c(OC)cc2Cl)CC1 0.00536
c1ccc(Cn2nnnc2C(c2ccccn2)N2CCOCC2)cc1 (stereo not given) 0.00747
Cc1nn(-c2ccc(F)cc2)c2nc(N)c(C#N)c(-c3cccs3)c12 0.00193
O=C(c1ccc(NS(=O)(=O)c2cccs2)cc1)N1CCCCC1 0.00524
O=c1c2nnn(Cc3ccccc3)c2ncn1-c1ccccc1 0.00572
COc1cccc(CNC(=O)CCn2c(=O)oc3ccccc32)c1 0.0058
COc1ccc(-c2nn(-c3ccccc3)cc2/C=N/n2cnnc2)cc1OC 0.00596
CN(CCC#N)C(=O)COC(=O)c1ccc(Cl)c(S(N)(=O)=O)c1 0.00521
CC(C)C(=O)Nc1nnc(CCc2nnc(NC(=O)C(C)C)s2)s1 0.00508
CCN(CCCNC(=O)c1cn(CC)c2ccc(S(=O)(=O)N(C)C)cc2c1=O)c1cccc(C)c1 0.00589
Cc1ccc(S(=O)(=O)n2nc(OC(=O)c3ccco3)cc2N)cc1 0.00488
COc1ccc2c(C(=O)CN(C)C3CCCCC3)c[nH]c2c1 0.0054
CCOC(=O)CN(C)Cc1c[nH]c2ccccc12 0.00441
CCOC(=O)N1CCN(C(=O)CN(C)S(=O)(=O)c2ccc(OC)c(OC)c2)CC1 0.00404
